Reference: ChEMBL document CHEMBL4373708 (J Med Chem, 2019)
Blank lines part the entries; values can stand above or below the compound they belong to. Active and inactive are the calls of the source. The rule behind the calls is not given here.

Experiments:
[1] = Drug level in mouse serum at 10 mg/kg, po or ip measured after 72 hrs by LC-MS analysis; type: ADME, organism-based; settings: read-out: Drug uptake
Summary of the method: (§1)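 Single intraperitoneal or oral dose in mice at 5 mg/kg (vehicle: saline with 5% DMSO and 10% Kolliphor HS 15) or 10 mg/kg (vehicle: PBS with 5% DMSO and 20% (2-hydroxypropyl)-β-cyclodextrin). Blood taken by retroorbital puncture at set times, serum separated by centrifugation at 4000 g for 20 min at 24 °C, compound quantified by LC/MS.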

[2] = Toxicity in CD-1 mouse assessed as effect on fecal pellet number at 10 mg/kg, po administered via gavage for 1 hr; type: organism-based; settings: in vivo
Summary of the method: (§2)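 Female CD1 mice aged 8–10 weeks without loperamide: 10 mg/kg compound or vehicle (PBS with 5% DMSO and 20% (2-hydroxypropyl)-β-cyclodextrin) by gavage, 1 h before ip injection of loperamide vehicle (5% ethanol in PBS). Mice were caged singly in metabolic cages and stool collected 3 h for weight, pellet count and water content (dried 80 °C, 24 h).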

[3] = Tmax in mouse at 10 mg/kg, po by LC-MS analysis; type: ADME, organism-based; settings: in vivo; summary of the method: as §1
Mus musculus [4] = test: Anti-absorptive activity in loperamide-induced CD-1 mouse model of constipation assessed as improvement in fecal pellet number at 3 mg/kg, po administered via gavage for 1 hr prior to loperamide challenge and measured after 3 hrs; type: functional, organism-based
Summary of the method: (§3)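 Mice were held singly in metabolic cages with food and water. Stool was collected 3 h for weight and pellet count; water content = (wet−dry)/wet after drying 24 h at 80 °C. 5-8 mice/group, one-way ANOVA with Newman-Keuls.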

Mus musculus [5] = test: Anti-absorptive activity in loperamide-induced CD-1 mouse model of constipation assessed as stool hydration at 1 mg/kg, po administered via gavage for 1 hr prior to loperamide challenge and measured after 3 hrs relative to control; type: functional; summary of the method: as §3
[6] = Cmax in mouse at 10 mg/kg, po by LC-MS analysis; type: ADME, organism-based; parameters: dose 10 mg/kg, route oral; settings: in vivo; summary of the method: as §1
[7] = Cmax in mouse at 10 mg/kg, ip by LC-MS analysis; type: ADME, organism-based; parameters: dose 10 mg/kg, route intraperitoneal; settings: in vivo; summary of the method: as §1
Mus musculus [8] = test: Anti-absorptive activity in loperamide-induced CD-1 mouse model of constipation assessed as improvement in stool water content at 3 mg/kg, po administered via gavage for 1 hr prior to loperamide challenge and measured after 3 hrs; type: functional, organism-based; summary of the method: as §3
[9] = Tmax in mouse at 10 mg/kg, ip by LC-MS analysis; type: ADME, organism-based; settings: in vivo; summary of the method: as §1
[10] = Toxicity in CD-1 mouse assessed as effect on stool water content at 10 mg/kg, po administered via gavage for 1 hr; type: organism-based; settings: in vivo; summary of the method: as §2
[11] = biological target: T1, Solute carrier family 26 member 6 (Mus musculus) (UniProt Q8CIW6); test: Inhibition of mouse slc26a6 expressed in FRT cells co-expressing EYFP-H148Q/I152L/F46L assessed as reduction in protein-mediated chloride/iodide exchange at 10 uM preincubated for 10 mins followed by NaI-substituted PBS addition and measured by YFP-based fluorescence assay; type: cell-based
T1 sequence (whole entry): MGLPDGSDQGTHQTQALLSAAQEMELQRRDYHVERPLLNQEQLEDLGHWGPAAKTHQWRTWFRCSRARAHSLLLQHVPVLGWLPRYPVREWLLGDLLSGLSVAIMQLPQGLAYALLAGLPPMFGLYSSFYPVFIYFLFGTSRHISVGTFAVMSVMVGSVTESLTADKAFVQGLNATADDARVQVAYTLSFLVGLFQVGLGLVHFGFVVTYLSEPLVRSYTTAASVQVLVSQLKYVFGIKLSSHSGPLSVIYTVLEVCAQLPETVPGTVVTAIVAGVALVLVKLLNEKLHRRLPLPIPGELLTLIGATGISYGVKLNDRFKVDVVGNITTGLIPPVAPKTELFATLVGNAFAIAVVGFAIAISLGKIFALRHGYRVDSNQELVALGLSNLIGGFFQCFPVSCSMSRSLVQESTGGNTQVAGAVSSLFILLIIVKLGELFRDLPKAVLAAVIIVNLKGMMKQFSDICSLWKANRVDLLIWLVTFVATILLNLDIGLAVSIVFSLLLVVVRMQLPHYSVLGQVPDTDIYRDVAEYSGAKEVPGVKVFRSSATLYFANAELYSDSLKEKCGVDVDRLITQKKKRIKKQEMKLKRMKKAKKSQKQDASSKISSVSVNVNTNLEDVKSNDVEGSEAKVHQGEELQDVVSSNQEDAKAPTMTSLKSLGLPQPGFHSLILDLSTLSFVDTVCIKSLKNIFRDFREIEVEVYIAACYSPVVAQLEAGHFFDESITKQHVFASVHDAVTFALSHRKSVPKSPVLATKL
Summary of the method: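 FRT cells expressing the given slc26 transporter plus EYFP-H148Q/I152L/F46L were preincubated 10 min with 0 or 10 µM compound in PBS. Iodide-substituted PBS was then added (140 mM NaCl replaced by NaI). The rate of YFP fluorescence quenching gave chloride/iodide exchange.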

[12] = AUC in mouse at 10 mg/kg, po by LC-MS analysis; type: ADME, organism-based; settings: in vivo; summary of the method: as §1
Mus musculus [13] = test: Anti-absorptive activity in loperamide-induced CD-1 mouse model of constipation assessed as improvement in stool weight at 3 mg/kg, po administered via gavage for 1 hr prior to loperamide challenge and measured after 3 hrs; type: functional, organism-based; summary of the method: as §3
[14] = Toxicity in CD-1 mouse assessed as effect on stool weight at 10 mg/kg, po administered via gavage for 1 hr; type: organism-based; settings: in vivo; summary of the method: as §2
[15] = AUC in mouse at 10 mg/kg, ip by LC-MS analysis; type: ADME, organism-based; settings: in vivo; summary of the method: as §1
[16] = Cmax in mouse at 5 mg/kg, ip by LC-MS analysis; type: ADME, organism-based; parameters: dose 5 mg/kg, route intraperitoneal; settings: in vivo; summary of the method: as §1
[17] = Drug uptake in mouse serum at 5 mg/kg, po or ip measured after 16 hrs by LC-MS analysis; type: ADME, organism-based; settings: in vivo; summary of the method: as §1
Mus musculus [18] = test: Anti-absorptive activity in loperamide-induced CD-1 mouse model of constipation assessed as improvement in stool weight at 5 mg/kg, po administered via gavage for 1 hr prior to loperamide challenge and measured after 3 hrs; type: functional, organism-based
Summary of the method: (§4)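 Female CD1 mice aged 8–10 weeks were gavaged with 5 mg/kg compound or vehicle 1 h before ip loperamide (0.3 mg/kg in 5% ethanol/PBS). Mice were kept singly in metabolic cages and stool collected for 3 h. Total weight and pellet number were recorded; water content = (wet−dry)/wet after drying at 80 °C for 24 h. Mean ± S.E.M., 4-6 mice per group.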

[19] = AUC in mouse at 5 mg/kg, po by LC-MS analysis; type: ADME, organism-based; settings: in vivo; summary of the method: as §1
[20] = AUC in mouse at 5 mg/kg, ip by LC-MS analysis; type: ADME, organism-based; settings: in vivo; summary of the method: as §1
Mus musculus [21] = test: Anti-absorptive activity in loperamide-induced CD-1 mouse model of constipation assessed as improvement in stool water content at 5 mg/kg, po administered via gavage for 1 hr prior to loperamide challenge and measured after 3 hrs; type: functional, organism-based; summary of the method: as §4
[22] = Tmax in mouse at 5 mg/kg, po by LC-MS analysis; type: ADME, organism-based; settings: in vivo; summary of the method: as §1
[23] = Tmax in mouse at 5 mg/kg, ip by LC-MS analysis; type: ADME, organism-based; settings: in vivo; summary of the method: as §1
Mus musculus [24] = test: Anti-absorptive activity in loperamide-induced CD-1 mouse model of constipation assessed as improvement in fecal pellet number at 5 mg/kg, po administered via gavage for 1 hr prior to loperamide challenge and measured after 3 hrs; type: functional, organism-based; summary of the method: as §4
[25] = Cmax in mouse at 5 mg/kg, po by LC-MS analysis; type: ADME, organism-based; parameters: dose 5 mg/kg, route oral; settings: in vivo; summary of the method: as §1

- concentration at 72 h [1]: 1 µM
- Tmax [3]: 390 min
- Cmax [6]: 4.7 µM
- Cmax [7]: 29.1 µM
- Tmax [9]: 30 min
- inhibition [11]: inactive
- AUC [12]: 130 µM·h
- AUC [15]: 331 µM·h
SMILES: Cc1c(CC(=O)O)c(=O)oc2c(C)c(OCc3cccc(I)c3)ccc12
- Activity [2]: Non-Toxic
- Activity (Mus musculus [4]): Active
- Activity (Mus musculus [5]): >50%
- Activity (Mus musculus [8]): Active
- Activity [10]: Non-Toxic
- Activity (Mus musculus [13]): Active
- Activity [14]: Non-Toxic

- Cmax [16]: 70.2 µM
- Drug uptake [17]: Active
- AUC [19]: 69 µM·h
- AUC [20]: 418 µM·h
- Tmax [22]: 48 min
- inhibition [11]: inactive
- Tmax [23]: 48 min
- Cmax [25]: 12.9 µM
SMILES: Cc1c(CC(=O)O)c(=O)oc2c(C)c(OCc3cccc(C(F)(F)F)c3)ccc12
- Activity (Mus musculus [18]): Active
- Activity (Mus musculus [21]): Active
- Activity (Mus musculus [24]): Active
